Consider 1 molecule from ChEMBL document CHEMBL1649179, “Pharmacokinetics of LB80331 and LB80317 following oral administration of LB80380, a new antiviral agent for chronic hepatitis B (CHB), in healthy adult subjects, CHB patients, and mice” (Antimicrob Agents Chemother, 2009).

Common to all, as to assay type: ADME, organism-based
Series [1] deals with Homo sapiens. As to the kind of experiment: Oral clearance in chronic hepatitis B virus infected patient assessed as (1-((2-amino-9H-purin-9-yl)methyl)cyclopropoxy)me at 60 mg, po qd for 4 weeks by LC-MS analysis. To be noted: in vivo, 672 h. The procedure, abridged:
(§1)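 Oral LB80380 was given once daily for 4 weeks to CHB patients. Plasma LB80331 was quantified by validated LC-MS/MS after protein precipitation, with stable-isotope internal standard, at baseline and steady state (weeks 2–4), 0–24 h postdose. Noncompartmental CL/F was calculated as dose (adjusted for LB80380/LB80331 molecular weights) divided by AUC (AUC0-∞ single dose; AUC0-24 steady state).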

Series [2] relates to Homo sapiens. In words: Oral clearance in chronic hepatitis B virus infected patient assessed as (1-((2-amino-9H-purin-9-yl)methyl)cyclopropoxy)me at 240 mg, po qd for 4 weeks by LC-MS analysis. To be noted: in vivo, 672 h. Put shortly: as §1
Another series relates to Plasma. As to the kind of experiment: AUC (0 to 36 hrs) in CD-1 mouse plasma assessed as (1-((2-amino-9H-purin-9-yl)methyl)cyclopropoxy)me at 30 mg/kg, po administered as single dose by LC-MS analysis. Further details: time < 36 hr, dose 30 mg/kg, route oral. To be noted: in vivo. Put shortly: (§2)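 Male CD-1 mice given a single oral dose in 100% PEG 400. Samples extracted with perchloric acid and neutralized with ammonium bicarbonate. One aliquot assayed for the free analyte; the other treated with calf intestinal phosphatase to give the total including di-/triphosphates. Analysis by LC-MS/MS.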

Series [3] relates to Liver. In words: Cmax in CD-1 mouse liver assessed as (1-((2-amino-9H-purin-9-yl)methyl)cyclopropoxy)me at 30 mg/kg, po administered as single dose by LC-MS analysis. Details: dose 30 mg/kg, route oral. The settings on record: in vivo. Put shortly: as §2
The test system of series [4] is Liver. In words: Tmax in CD-1 mouse liver assessed as di- and triphosphates of (1-((2-amino-9H-purin-9-yl)methyl)cyclopropoxy)me at 30 mg/kg, po administered as single dose by LC-MS analysis. To be noted: in vivo. Details: dose 30 mg/kg, route oral. Put shortly:
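Male CD-1 mice received 30 mg/kg orally in 100% PEG 400. Plasma and snap-frozen liver were taken from 3 mice per time point at 1, 2, 4, 6, 10, 24 and 36 h. Samples were extracted with perchloric acid and neutralized with ammonium bicarbonate. Free LB80331/LB80317 was measured directly by LC-MS/MS; total, including di- and triphosphates, was measured after calf intestinal phosphatase treatment.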

Series [5] concerns Liver. As to the kind of experiment: AUC (0 to infinity) in CD-1 mouse liver assessed as di- and triphosphates of (1-((2-amino-9H-purin-9-yl)methyl)cyclopropoxy)me at 30 mg/kg, po administered as single dose by LC-MS analysis. Details: time infinity, dose 30 mg/kg, route oral. To be noted: in vivo. Put shortly: as §2
Series [6] concerns Liver. In words: Half life in CD-1 mouse liver assessed as di- and triphosphates of (1-((2-amino-9H-purin-9-yl)methyl)cyclopropoxy)me at 30 mg/kg, po administered as single dose by LC-MS analysis. To be noted: in vivo. Further details: dose 30 mg/kg, route oral. The procedure, abridged: as §2
For series [7], the system named is Homo sapiens. In words: Tmax in fasted healthy human assessed as (1-((2-amino-9H-purin-9-yl)methyl)cyclopropoxy)me assessed as (1-((2-amino-9H-purin-9-yl)methyl)cyclopropoxy)me at 60 mg, po administered as single dose by LC-MS analysis. The settings on record: in vivo. Put shortly: (§3)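 Healthy subjects received a single oral 60-mg dose after a high-fat breakfast or after an overnight fast. Plasma LB80331 was assayed by validated LC-MS/MS (LLOQ 5 ng/ml; intra- and interassay precision and accuracy <10%). Tmax was obtained by noncompartmental analysis.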

Series [8] concerns Homo sapiens. In words: Tmax in high fat diet fed healthy human assessed as (1-((2-amino-9H-purin-9-yl)methyl)cyclopropoxy)me assessed as (1-((2-amino-9H-purin-9-yl)methyl)cyclopropoxy)me at 60 mg, po administered as single dose by LC-MS analysis. To be noted: in vivo. The procedure, abridged: as §3
The test system of series [9] is Homo sapiens. As to the kind of experiment: Half life in chronic hepatitis B virus infected patient assessed as (1-((2-amino-9H-purin-9-yl)methyl)cyclopropoxy)me at 30 mg, po administered as single dose by LC-MS analysis. The settings on record: in vivo. Put shortly:
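CHB patients given LB80380 orally once daily for 4 weeks. Plasma was sampled on day 1 and at steady state (weeks 2–4), predose and 0.5, 1, 2, 3, 4, 6, 8 and 24 h postdose. LB80331 was measured by validated LC-MS/MS (LLOQ 5 ng/ml). Terminal-phase apparent t1/2 came from noncompartmental analysis and was flagged if extrapolated AUC exceeded 20% of AUC0-24.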

In series [10] the test system is Homo sapiens. In words: Oral clearance in chronic hepatitis B virus infected patient assessed as (1-((2-amino-9H-purin-9-yl)methyl)cyclopropoxy)me at 30 mg, po administered as single dose by LC-MS analysis. To be noted: in vivo. The procedure, abridged:
as §1

The subject of series [11] is Homo sapiens. In words: Cmax in chronic hepatitis B virus infected patient assessed as (1-((2-amino-9H-purin-9-yl)methyl)cyclopropoxy)me at 60 mg, po administered as single dose by LC-MS analysis. Details: dose 60 mg, route oral. The settings on record: in vivo. The procedure, abridged:
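CHB patients (HBsAg/HBeAg positive), six per dose cohort, given a first oral dose on day 1. Plasma sampled at baseline. Analysis by validated LC-MS/MS after protein precipitation with a stable-isotope internal standard; LLOQ 5 ng/ml for LB80331. Noncompartmental analysis gives Cmax and AUC0-∞.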

In series [12] the test system is Homo sapiens. In words: Tmax in chronic hepatitis B virus infected patient assessed as (1-((2-amino-9H-purin-9-yl)methyl)cyclopropoxy)me at 120 mg, po administered as single dose by LC-MS analysis. To be noted: in vivo. The procedure, abridged:
(§4)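 Daily oral LB80380 was given to CHB patients over 4 weeks. Blood was drawn on day 1 and at steady state (weeks 2–4), predose and 0.5–24 h postdose. Plasma LB80331 (LLOQ 5 ng/ml) and LB80317 (LLOQ 10 ng/ml) were measured by LC-MS/MS after protein-precipitation extraction. Tmax was taken by noncompartmental analysis.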

Series [13] has as its system Homo sapiens. As to the kind of experiment: Tmax in chronic hepatitis B virus infected patient assessed as (1-((2-amino-9H-purin-9-yl)methyl)cyclopropoxy)me at 30 mg, po qd for 4 weeks by LC-MS analysis. To be noted: in vivo, 672 h. Put shortly:
as §4

Series [14] has as its system Homo sapiens. As to the kind of experiment: Oral clearance in chronic hepatitis B virus infected patient assessed as (1-((2-amino-9H-purin-9-yl)methyl)cyclopropoxy)me at 30 mg, po qd for 4 weeks by LC-MS analysis. The settings on record: in vivo, 672 h. Put shortly:
as §1

A word on the CL/F: it is the apparent clearance, not corrected for the fraction that reaches the circulation. One may read the AUC as the area under the concentration-time curve, a measure of exposure. A word on the Cmax: it is the highest concentration seen after dosing. Broadly, the Tmax is the time from dosing to the highest level. With `Nc1ncc2ncn(CC3(OCP(=O)(O)O)CC3)c2n1` [BESIFOVIR], the CL/F in the series on Homo sapiens [1] worked out at 273 mL/min; with Homo sapiens [2], 416 mL/min; in the series on Homo sapiens [10], 288 mL/min; in the series with Homo sapiens [14], 289 mL/min. For the same molecule, the figures for the AUC in the series with Plasma and with Liver [5] were 17 µM·h and 64 µM·h, respectively. Moreover, the peak concentration (Cmax) is 44 µM in the series on Liver [3] and 397 ng/mL in the series on Homo sapiens [11]. Also, the Tmax in the series with Liver [4] is 1 h; in the series with Homo sapiens [7] it was 1.5 h; with Homo sapiens [8], 4 h; in the series on Homo sapiens [12], 2 h; in the series with Homo sapiens [13], 2 h. In addition, the t1/2 in the series with Liver [6] worked out at 3.2 h; in the series with Homo sapiens [9], 2.5 h.
